{"data": "Experimental data gathered from unrelated publications", "target": "Serine/threonine-protein kinase 36 (STK36, Homo sapiens, UniProt Q9NRP7)", "Sequence (Q9NRP7 1-1315, as in one of the studies)": "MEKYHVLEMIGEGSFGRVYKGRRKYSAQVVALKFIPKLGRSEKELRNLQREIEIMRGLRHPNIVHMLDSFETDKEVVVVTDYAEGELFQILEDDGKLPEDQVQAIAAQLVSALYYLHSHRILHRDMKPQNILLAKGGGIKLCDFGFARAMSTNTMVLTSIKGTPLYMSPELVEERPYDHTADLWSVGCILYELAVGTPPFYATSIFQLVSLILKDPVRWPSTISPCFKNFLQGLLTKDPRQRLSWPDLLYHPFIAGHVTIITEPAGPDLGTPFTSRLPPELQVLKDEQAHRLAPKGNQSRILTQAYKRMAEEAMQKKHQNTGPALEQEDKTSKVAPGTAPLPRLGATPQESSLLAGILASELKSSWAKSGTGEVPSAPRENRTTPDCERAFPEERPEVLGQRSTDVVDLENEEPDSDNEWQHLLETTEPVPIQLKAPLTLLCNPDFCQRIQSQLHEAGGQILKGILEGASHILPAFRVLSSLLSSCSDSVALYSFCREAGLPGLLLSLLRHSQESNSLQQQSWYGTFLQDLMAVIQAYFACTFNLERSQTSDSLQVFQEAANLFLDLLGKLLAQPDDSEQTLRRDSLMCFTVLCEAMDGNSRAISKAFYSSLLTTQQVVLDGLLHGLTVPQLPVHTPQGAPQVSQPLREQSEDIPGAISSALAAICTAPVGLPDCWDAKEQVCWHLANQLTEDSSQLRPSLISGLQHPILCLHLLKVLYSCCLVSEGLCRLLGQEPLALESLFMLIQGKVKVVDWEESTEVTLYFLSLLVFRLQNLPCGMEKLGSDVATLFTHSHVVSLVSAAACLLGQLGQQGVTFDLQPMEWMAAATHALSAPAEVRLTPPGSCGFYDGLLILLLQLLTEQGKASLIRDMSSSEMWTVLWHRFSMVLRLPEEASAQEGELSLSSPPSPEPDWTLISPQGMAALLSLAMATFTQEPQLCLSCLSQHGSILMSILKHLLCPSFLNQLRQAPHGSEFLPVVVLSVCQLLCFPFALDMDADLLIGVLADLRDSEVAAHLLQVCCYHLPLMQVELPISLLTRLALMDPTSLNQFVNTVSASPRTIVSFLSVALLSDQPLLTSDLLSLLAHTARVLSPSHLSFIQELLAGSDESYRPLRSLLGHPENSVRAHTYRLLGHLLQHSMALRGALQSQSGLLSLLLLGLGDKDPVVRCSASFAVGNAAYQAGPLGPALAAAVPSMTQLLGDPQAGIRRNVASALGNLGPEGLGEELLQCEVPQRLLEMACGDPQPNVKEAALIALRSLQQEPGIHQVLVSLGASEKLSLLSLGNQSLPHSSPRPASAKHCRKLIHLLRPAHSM", "note": "Lines come from different studies, so protocols differ."}
{"Compound": "N[C@H]1CCN(c2nccc(-c3cnn4ncccc34)n2)C1", "observed": "binding", "tested at": "1 µM", "remaining binding [%]": 62}
{"Compound": "c1ccc(N2CCN(Cc3nc4ccccc4[nH]3)CC2)nc1", "observed": "binding", "method": "competition with immobilised ligand", "tested at": "1 µM", "remaining binding [%]": 84}
{"Compound": "CN(C)c1ncc(F)c(-c2cnn3ncccc23)n1", "observed": "binding", "tested at": "1 µM", "remaining binding [%]": 100}
{"Compound": "C[C@@H](c1ccc(-n2cnc3c(N)ncnc32)cc1)N1CCc2nn(C)c(Cc3ccccc3)c2C1=O", "observed": "binding", "method": "competition with immobilised ligand", "tested at": "0.1 µM", "remaining binding [%]": 67}
{"Compound": "CC1CCCN1c1nccc(-c2cnn3ncccc23)n1 (stereo not shown)", "observed": "binding", "tested at": "1 µM", "remaining binding [%]": 100}
{"Compound": "O=C(c1ccc(Nc2ncc(Cl)c(-c3ccc(Cl)s3)n2)cc1)N1CCC(N2CCCC2)CC1", "observed": "binding", "method": "competition with immobilised ligand", "tested at": "1 µM", "remaining binding [%]": 3.9}
{"Compound": "CN(CCCC(F)(F)F)c1nccc(-c2cnn3ncccc23)n1", "observed": "binding", "tested at": "1 µM", "remaining binding [%]": 92}
{"Compound": "O=C(c1ccc(Nc2nccc(-c3cc4ccccc4s3)n2)cc1)N1CCC(N2CCCC2)CC1", "observed": "binding", "method": "competition with immobilised ligand", "tested at": "1 µM", "remaining binding [%]": 11}
{"Compound": "CN(c1ccnc(CNc2nc(Nc3ccc4c(c3)CC(=O)N4)ncc2C(F)(F)F)n1)S(C)(=O)=O", "observed": "cell-free assay", "method": "competition with immobilised ligand", "tested at": "1 µM", "remaining binding [%]": 87}
{"Compound": "COc1cnc(Nc2cccc(S(N)(=O)=O)c2)nc1N1CCN(c2ccccc2)C(=O)C1", "observed": "binding", "method": "competition with immobilised ligand", "tested at": "1 µM", "remaining binding [%]": 100}
{"Compound": "C[C@@H]1CCN(c2nccc(-c3cnn4ncccc34)n2)C1", "observed": "binding", "tested at": "1 µM", "remaining binding [%]": 87}
{"Compound": "O=C(NCCCN1CCOCC1)c1ccc(Nc2nccc(-c3cc4ccccc4s3)n2)cc1", "observed": "binding", "method": "competition with immobilised ligand", "tested at": "1 µM", "remaining binding [%]": 27}
{"Compound": "CS(=O)(=O)N1CCCC(NC(=O)[C@H](CCC2CCCCC2)NC(=O)c2ccc(CNc3ncnc4c3nnn4-c3ccccc3)cc2)C1 (stereo partly shown)", "observed": "cell-free assay", "method": "competition with immobilised ligand", "tested at": "0.1 µM", "remaining binding [%]": 97}
{"Compound": "CN(C)c1nccc(-c2cnc3ncccn23)n1", "observed": "binding", "tested at": "1 µM", "remaining binding [%]": 99}
{"Compound": "CC(=O)Nc1c(C(C)=O)c(=O)n(C)c2nc(-c3ccc(Cl)cc3Cl)c(-c3ccc(Cl)cc3)cc12", "observed": "cell-free assay", "method": "competition with immobilised ligand", "tested at": "1 µM", "remaining binding [%]": 92}
{"Compound": "O=C(NCC1CCOCC1)c1n[nH]cc1NC(=O)c1c(F)cccc1F", "observed": "binding", "method": "competition with immobilised ligand", "tested at": "1 µM", "remaining binding [%]": 98}
{"Compound": "Cc1cc(-n2nc(Cc3cc(F)cc(C(F)(F)F)c3)nc2C)ccc1C(N)=O", "observed": "cell-free assay", "method": "competition with immobilised ligand", "tested at": "1 µM", "remaining binding [%]": 100}
{"Compound": "Nc1ncc2c(n1)-c1c([nH]c3ccc(C#CC4CC4)cc13)CCCC2", "observed": "binding", "method": "competition with immobilised ligand", "tested at": "1 µM", "remaining binding [%]": 100}
{"Compound": "Cc1c[nH]c2nccc(Oc3c(F)cc(Nc4cc(Cl)nc(N)n4)cc3F)c12", "observed": "cell-free assay", "method": "competition with immobilised ligand", "tested at": "0.1 µM", "remaining binding [%]": 85}
{"Compound": "CNC(=O)[C@@H]1CC[C@@H](n2c(-c3ccc4cnccc4c3)nc3ccc(C(=O)NCc4cccc(C(N)=O)c4)cc32)C1", "observed": "binding", "method": "competition with immobilised ligand", "tested at": "1 µM", "remaining binding [%]": 93}
{"Compound": "CN(C)c1nccc(-c2cnn3ncccc23)n1", "observed": "binding", "tested at": "1 µM", "remaining binding [%]": 100}
{"Compound": "COc1cccc(CNC(=O)c2nc3scc(COCc4ccc(C(=O)O)cc4)c3c(=O)[nH]2)c1", "observed": "cell-free assay", "method": "competition with immobilised ligand", "tested at": "1 µM", "remaining binding [%]": 100}
